Assay results: ChEMBL document CHEMBL3259528, “Exploring 5-nitrofuran derivatives against nosocomial pathogens: synthesis, antimicrobial activity and chemometric analysis” (2014)
Values after ≈ are worked out from the molar mass of the structure shown. Active and inactive are the calls of the source. The calls are words filed in the database; no cut-off is given here.

Experiments:
Staphylococcus aureus [1] = assay: Antimicrobial activity against Staphylococcus aureus ATCC 29213 after 24 to 48 hrs by two-fold broth microdilution method; assay type: functional
Enterococcus faecalis [2] = assay: Antimicrobial activity against Enterococcus faecalis ATCC 29212 after 24 to 48 hrs by two-fold broth microdilution method; assay type: functional
Enterobacter cloacae [3] = assay: Antimicrobial activity against Enterobacter cloacae ATCC 23355 after 24 to 48 hrs by two-fold broth microdilution method; assay type: functional
Klebsiella pneumoniae = assay: Antimicrobial activity against Klebsiella pneumoniae ATCC 700603 at 128 uM after 24 to 48 hrs by two-fold broth microdilution method; assay type: functional, organism-based
Method in brief: (§1)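 Antibacterial microdilution in CAMH, inoculum 0.5 McFarland diluted in saline/CAMH, 35 °C for 18 h, with further reads at 24 and 48 h. Activity is scored at the maximum tested concentration, 128 µM. Triplicate.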

Serratia marcescens [4] = assay: Antimicrobial activity against Serratia marcescens ATCC 14576 at 128 uM after 24 to 48 hrs by two-fold broth microdilution method; assay type: functional, organism-based; method in brief: as §1
Staphylococcus aureus [5] = assay: Antimicrobial activity against multidrug-resistant Staphylococcus aureus VISA3 […] by two-fold broth microdilution method; assay type: functional
Escherichia coli [6] = assay: Antimicrobial activity against Escherichia coli ATCC 25922 after 24 to 48 hrs by two-fold broth microdilution method; assay type: functional
Serratia marcescens [7] = assay: Antimicrobial activity against Serratia marcescens ATCC 14576 after 24 to 48 hrs by two-fold broth microdilution method; assay type: functional
Enterobacter cloacae [8] = assay: Antimicrobial activity against Enterobacter cloacae ATCC 23355 at 128 uM after 24 to 48 hrs by two-fold broth microdilution method; assay type: functional, organism-based; method in brief: as §1
Escherichia coli [9] = assay: Antimicrobial activity against Escherichia coli ATCC 25922 at 128 uM after 24 to 48 hrs by two-fold broth microdilution method; assay type: functional, organism-based; method in brief: as §1
Candida albicans [10] = assay: Antimicrobial activity against Candida albicans ATCC 537Y at 64 uM after 48 hrs by two-fold broth microdilution method; assay type: functional, organism-based
Method in brief: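 Single top concentration of the antifungal microdilution: RPMI 1640, inoculum 0.5 McFarland diluted in saline/RPMI, 35 °C for 48 h. Activity is judged at the highest tested level, 64 µM. Run in triplicate.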

Staphylococcus aureus [11] = assay: Antimicrobial activity against Staphylococcus aureus ATCC 29213 after 18 hrs by modified broth microdilution method; assay type: functional
Method in brief: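 PGI90, the concentration giving 90% growth inhibition, fitted with an exponential growth curve from at least seven concentrations of the MIC assay. Inhibition % = [(Ac − Ap)/Ac] × 100 from A620 of drug-free control versus drug-treated culture. Checked by a modified broth microdilution (Phase 2).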

Candida albicans [12] = assay: Antimicrobial activity against Candida albicans ATCC 537Y after 48 hrs by two-fold broth microdilution method; assay type: functional
Method in brief: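 Two-fold serial dilutions in RPMI 1640 per CLSI M27-A2. Stocks in DMSO/RPMI 1:20 v/v. Test range 1.0–64 µM. Inoculum set to 0.5 McFarland, then diluted in saline and RPMI 1640. Plates held at 35 °C for 48 h. MIC is the lowest concentration giving prominent growth reduction. Run in triplicate.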

Enterococcus faecalis [13] = assay: Antimicrobial activity against Enterococcus faecalis ATCC 29212 at 128 uM after 24 to 48 hrs by two-fold broth microdilution method; assay type: functional, organism-based; method in brief: as §1

MIC (Staphylococcus aureus [1]) [µM]	MIC (Enterococcus faecalis [2]) [µM]	MIC (Enterobacter cloacae [3]) [µM]	MIC (Escherichia coli [6]) [µM]	MIC (Serratia marcescens [7]) [µM]	MIC90 (Staphylococcus aureus [1]) [µM]	log(1/MIC>90) (Staphylococcus aureus [11])	MIC90 (Enterococcus faecalis [2]) [µM]	MIC90 (Escherichia coli [6]) [µM]	MIC90 (Serratia marcescens [7]) [µM]	MIC (Candida albicans [12]) [µM]	MIC90 (Candida albicans [12]) [µM]	SMILES	Activity (Klebsiella pneumoniae)	Activity (Serratia marcescens [4])	MIC (Staphylococcus aureus [5]) [µM]	Activity (Enterobacter cloacae [8])	Activity (Escherichia coli [9])	Activity (Candida albicans [10])	MIC90 (Enterobacter cloacae [3]) [µM]	Activity (Enterococcus faecalis [13])
16 (≈ 3.81 µg/mL)	16 (≈ 3.81 µg/mL)	8 (≈ 1.91 µg/mL)										O=C1CN(/N=C/c2ccc([N+](=O)[O-])o2)C(=O)N1 [NITROFURANTOIN]	inactive	inactive						
4 (≈ 1.14 µg/mL)	32 (≈ 9.1 µg/mL)		64 (≈ 18.2 µg/mL)	64 (≈ 18.2 µg/mL)	5.35 (≈ 1.52 µg/mL)	5.27	40.4 (≈ 11.5 µg/mL)	97.3 (≈ 27.7 µg/mL)	111 (≈ 31.5 µg/mL)			N#Cc1ccc(C(=O)N/N=C/c2ccc([N+](=O)[O-])o2)cc1	inactive			inactive		inactive		
8 (≈ 2.76 µg/mL)			64 (≈ 22.1 µg/mL)	64 (≈ 22.1 µg/mL)	8.14 (≈ 2.81 µg/mL)	5.09		78.6 (≈ 27.1 µg/mL)	85.7 (≈ 29.6 µg/mL)	8 (≈ 2.76 µg/mL)	8.39 (≈ 2.9 µg/mL)	CCOc1ccc(C2=NN(C(C)=O)C(c3ccc([N+](=O)[O-])o3)O2)cc1 (stereo unspecified)	inactive			inactive				
4 (≈ 1.39 µg/mL)	32 (≈ 11.1 µg/mL)		32 (≈ 11.1 µg/mL)	64 (≈ 22.2 µg/mL)	5.78 (≈ 2 µg/mL)	5.14	57.3 (≈ 19.8 µg/mL)	54.6 (≈ 18.9 µg/mL)	90.5 (≈ 31.3 µg/mL)	32 (≈ 11.1 µg/mL)	44.6 (≈ 15.4 µg/mL)	CC(=O)N1N=C(c2ccc([N+](=O)[O-])cc2)OC1c1ccc([N+](=O)[O-])o1 (stereo unspecified)	inactive			inactive				
4 (≈ 1.48 µg/mL)	32 (≈ 11.8 µg/mL)		64 (≈ 23.7 µg/mL)	64 (≈ 23.7 µg/mL)	6.12 (≈ 2.27 µg/mL)	5.21	31.7 (≈ 11.7 µg/mL)	86.1 (≈ 31.9 µg/mL)	85.7 (≈ 31.7 µg/mL)	32 (≈ 11.8 µg/mL)	42.2 (≈ 15.6 µg/mL)	CC(=O)N1N=C(c2ccc(Cl)cc2Cl)OC1c1ccc([N+](=O)[O-])o1 (stereo unspecified)	inactive			inactive				
2 (≈ 0.548 µg/mL)	4 (≈ 1.1 µg/mL)	4 (≈ 1.1 µg/mL)	8 (≈ 2.19 µg/mL)		4.77 (≈ 1.31 µg/mL)	5.32	5.63 (≈ 1.54 µg/mL)	15.9 (≈ 4.36 µg/mL)				Nc1ccc(C(=O)N/N=C/c2ccc([N+](=O)[O-])o2)cc1	inactive	inactive				inactive	6.8 (≈ 1.86 µg/mL)	
4 (≈ 1.21 µg/mL)			32 (≈ 9.67 µg/mL)		7.7 (≈ 2.33 µg/mL)	5.11		55 (≈ 16.6 µg/mL)				CN(C)c1ccc(C(=O)N/N=C/c2ccc([N+](=O)[O-])o2)cc1	inactive	inactive		inactive		inactive		inactive
2 (≈ 0.663 µg/mL)	16 (≈ 5.3 µg/mL)				4.14 (≈ 1.37 µg/mL)	5.38	24.1 (≈ 7.97 µg/mL)					CCCCOc1ccc(C(=O)N/N=C/c2ccc([N+](=O)[O-])o2)cc1	inactive	inactive		inactive	inactive	inactive		
2 (≈ 0.554 µg/mL)	64 (≈ 17.7 µg/mL)		32 (≈ 8.87 µg/mL)	64 (≈ 17.7 µg/mL)	6.64 (≈ 1.84 µg/mL)	5.18	71.2 (≈ 19.7 µg/mL)	44.1 (≈ 12.2 µg/mL)	104 (≈ 28.9 µg/mL)	32 (≈ 8.87 µg/mL)	57 (≈ 15.8 µg/mL)	O=C(N/N=C/c1ccc([N+](=O)[O-])o1)c1ccc(F)cc1	inactive			inactive				
2 (≈ 0.676 µg/mL)					4.5 (≈ 1.52 µg/mL)	5.35						O=C(N/N=C/c1ccc([N+](=O)[O-])o1)c1ccc(Br)cc1	inactive	inactive		inactive	inactive	inactive		inactive
4 (≈ 1.35 µg/mL)					8.34 (≈ 2.82 µg/mL)	5.08						NS(=O)(=O)c1ccc(C(=O)N/N=C/c2ccc([N+](=O)[O-])o2)cc1	inactive	inactive		inactive	inactive	inactive		inactive

The next lines start with the compound.

SMILES	MIC (Staphylococcus aureus [1]) [µM]	MIC (Enterococcus faecalis [2]) [µM]	MIC (Enterobacter cloacae [3]) [µM]	MIC (Escherichia coli [6]) [µM]	MIC (Serratia marcescens [7]) [µM]	MIC90 (Staphylococcus aureus [1]) [µM]	log(1/MIC>90) (Staphylococcus aureus [11])	MIC90 (Enterococcus faecalis [2]) [µM]	MIC90 (Escherichia coli [6]) [µM]	MIC90 (Serratia marcescens [7]) [µM]	MIC (Candida albicans [12]) [µM]	MIC90 (Candida albicans [12]) [µM]	Activity (Klebsiella pneumoniae)	Activity (Serratia marcescens [4])	MIC (Staphylococcus aureus [5]) [µM]	Activity (Enterobacter cloacae [8])	Activity (Escherichia coli [9])	Activity (Candida albicans [10])	MIC90 (Enterobacter cloacae [3]) [µM]	Activity (Enterococcus faecalis [13])
CN[C@H](CC(C)C)C(=O)N[C@H]1C(=O)N[C@@H](CC(N)=O)C(=O)N[C@H]2C(=O)N[C@H]3C(=O)N[C@H](C(=O)N[C@H](C(=O)O)c4cc(O)cc(O)c4-c4cc3ccc4O)[C@H](O)c3ccc(c(Cl)c3)Oc3cc2cc(c3O[C@@H]2O[C@H](CO)[C@@H](O)[C@H](O)[C@H]2O[C@H]2C[C@](C)(N)[C@H](O)[C@H](C)O2)Oc2ccc(cc2Cl)[C@H]1O [VANCOMYCIN]	< 20														2 (≈ 2.9 µg/mL)					
O=C(N[C@H](CO)[C@H](O)c1ccc([N+](=O)[O-])cc1)C(Cl)Cl [CHLORAMPHENICOL]	4 (≈ 1.29 µg/mL)	8 (≈ 2.59 µg/mL)	4 (≈ 1.29 µg/mL)	4 (≈ 1.29 µg/mL)	8 (≈ 2.59 µg/mL)								inactive							
CC(=O)N1N=C(c2ccc(Cl)c(Cl)c2)OC1c1ccc([N+](=O)[O-])o1 (stereo unspecified)	4 (≈ 1.48 µg/mL)					4.63 (≈ 1.71 µg/mL)	5.33						inactive	inactive	4 (≈ 1.48 µg/mL)	inactive	inactive	inactive		
CCCCc1ccc(C(=O)N/N=C/c2ccc([N+](=O)[O-])o2)cc1	2 (≈ 0.631 µg/mL)	32 (≈ 10.1 µg/mL)				1.8 (≈ 0.568 µg/mL)	5.74	55.9 (≈ 17.6 µg/mL)					inactive	inactive	2 (≈ 0.631 µg/mL)	inactive	inactive	inactive		
CC(=O)N1N=C(c2ccc(C(F)(F)F)cc2)OC1c1ccc([N+](=O)[O-])o1 (stereo unspecified)	4 (≈ 1.48 µg/mL)					5.6 (≈ 2.07 µg/mL)	5.25						inactive	inactive	4 (≈ 1.48 µg/mL)	inactive	inactive	inactive		
CC(=O)N1N=C(c2ccc(Cl)cc2)OC1c1ccc([N+](=O)[O-])o1 (stereo unspecified)	4 (≈ 1.34 µg/mL)			64 (≈ 21.5 µg/mL)		5.45 (≈ 1.83 µg/mL)	5.26		88.7 (≈ 29.8 µg/mL)				inactive	inactive	4 (≈ 1.34 µg/mL)	inactive		inactive		
CC1(C)S[C@@H]2[C@H](NC(=O)[C@H](N)c3ccccc3)C(=O)N2[C@H]1C(=O)O [AMPICILLIN]	< 20	< 20	8 (≈ 2.8 µg/mL)	< 20									inactive	inactive						
CC(=O)N1N=C(c2ccc(C#N)cc2)OC1c1ccc([N+](=O)[O-])o1 (stereo unspecified)	2 (≈ 0.653 µg/mL)	64 (≈ 20.9 µg/mL)		32 (≈ 10.4 µg/mL)	64 (≈ 20.9 µg/mL)	3.89 (≈ 1.27 µg/mL)	5.41	75.2 (≈ 24.5 µg/mL)	43.1 (≈ 14.1 µg/mL)	96.3 (≈ 31.4 µg/mL)	32 (≈ 10.4 µg/mL)	47.6 (≈ 15.5 µg/mL)	inactive		4 (≈ 1.31 µg/mL)	inactive				
O=C(N/N=C/c1ccc([N+](=O)[O-])o1)c1ccc([N+](=O)[O-])cc1	2 (≈ 0.608 µg/mL)					3 (≈ 0.913 µg/mL)	5.48						inactive	inactive	4 (≈ 1.22 µg/mL)	inactive	inactive	inactive		inactive
O=C(N/N=C/c1ccc([N+](=O)[O-])o1)c1ccc(O)cc1 [NIFUROXAZIDE]	4 (≈ 1.1 µg/mL)	8 (≈ 2.2 µg/mL)	32 (≈ 8.81 µg/mL)	32 (≈ 8.81 µg/mL)		8.87 (≈ 2.44 µg/mL)	5.05	10.6 (≈ 2.93 µg/mL)	42 (≈ 11.6 µg/mL)				inactive	inactive	8 (≈ 2.2 µg/mL)			inactive	31.2 (≈ 8.59 µg/mL)	
CC(=O)N1N=C(c2ccc(Br)cc2)OC1c1ccc([N+](=O)[O-])o1 (stereo unspecified)	4 (≈ 1.52 µg/mL)					5.13 (≈ 1.95 µg/mL)	5.29						inactive	inactive	8 (≈ 3.04 µg/mL)	inactive	inactive	inactive		
